The source of these data is ChEMBL document CHEMBL1132156, “Synthesis and structure-activity relationships of potential anticancer agents: alkylcarbamates of 3-(9-acridinylamino)-5-hydroxymethylaniline” (J Med Chem, 1999).

For series [1], the system named is HL-60. Kind of series: In vitro growth inhibition against human leukemia HL-60 cell line. The class given is functional, cell-based. The procedure, abridged: (§1)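 HL-60 cells were seeded at 5×10^4 cells/mL in RPMI 1640 with 10% heat-inactivated FBS, penicillin and streptomycin, at 37 °C in 5% CO2. Cells were exposed for 72 h to six or seven drug concentrations, run in duplicate. Viability was read by XTT-tetrazolium microculture absorbance, and IC50 was derived from median-effect plot analysis.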

The test system of series [2] is Mus musculus. As to the kind of experiment: […] anticancer activity against 5 B6D2F-1 mice bearing P388 leukemia measured by the toxicity death at an intravenous dose of 16(mg/kg).. It counts as organism-based. Conditions: in vivo. The procedure, abridged:
(§2)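 Male B6D2F1 mice, 8 weeks old, 20–25 g. P388/0 ascites cells (0.2 mL, ascites:saline 1.10) were implanted iv on day 0, and the tumor grew in the liver. Drug was given iv by tail vein on days 1, 3, 5, 7 and 9 (Q2Dx5), with 4–5 mice per group. Survival time was scored as 8 a.m. (0.0), 1 p.m. (0.25) or 5 p.m. (0.5) deaths. %ILS was averaged against untreated controls, and toxic deaths were counted.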

In series [3] the test system is Mus musculus. Kind of series: […] anticancer activity against B6D2F-1 mice bearing P388 leukemia measured by the average weight change(g) after day 7 at an intravenous dose of 16(mg/kg). The class given is functional. The procedure, abridged:
(§3)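 Male B6D2F1 mice (8 weeks old, 20–25 g) were implanted iv on day 0 with P388/0 ascites cells (0.2 mL; ascites:saline 1.10), which grew in the liver. Drug was given iv via the tail vein, Q2Dx5, on days 1, 3, 5, 7 and 9. Groups had 4–5 mice. Day 1 value is mean body weight; later days are weight change.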

Series [4] has as its system Mus musculus. As to the kind of experiment: […] anticancer activity against B6D2F-1 mice bearing P388 leukemia measured by the average weight change(g) after day 11 at an intravenous dose of 16(mg/kg). It counts as functional. The method, boiled down:
as §3

Series [5] concerns Mus musculus. Kind of series: […] anticancer activity against B6D2F-1 mice bearing P388 leukemia measured by the average weight change(g) after day 9 at an intravenous dose of 16(mg/kg). It counts as functional. The method, boiled down:
(§4)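 Male B6D2F1 mice (8 weeks old, 20–25 g) were implanted iv on day 0 with P388/0 ascites cells (0.2 mL; ascites:saline = 1.10). Tumor grew in the liver. Drug was given iv via the tail vein, Q2Dx5, on days 1, 3, 5, 7 and 9. Body weight was recorded on days 1, 7, 9 and 11 and reported as the average change (g).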

Series [6] concerns Mus musculus. As to the kind of experiment: […] anticancer activity against B6D2F-1 mice bearing P388 leukemia measured by the increase in lifespan at an intravenous dose of 22(mg/kg). The class given is functional. The method, boiled down: as §2
The subject of series [7] is Mus musculus. As to the kind of experiment: […] anticancer activity against B6D2F-1 mice bearing P388 leukemia measured by the Average survival time(days) at an intravenous dose of 30(mg/kg). The class given is functional. The method, boiled down:
as §2

In series [8] the test system is Mus musculus. As to the kind of experiment: […] anticancer activity against 5 B6D2F-1 mice bearing P388 leukemia measured by the toxicity death at an intravenous dose of 22(mg/kg). Conditions: in vivo. It counts as organism-based. The method, boiled down:
as §2

The test system of series [9] is Mus musculus. Kind of series: […] anticancer activity against B6D2F-1 mice bearing P388 leukemia measured by the increase in lifespan at an intravenous dose of 16(mg/kg).. The class given is functional. The procedure, abridged: as §2
The subject of series [10] is Mus musculus. Kind of series: […] anticancer activity against B6D2F-1 mice bearing P388 leukemia measured by the average weight change(g) after day 9 at an intravenous dose of 30(mg/kg). It counts as functional. The procedure, abridged: as §4
Series [11] has as its system Mus musculus. Kind of series: […] anticancer activity against B6D2F-1 mice bearing P388 leukemia measured by the average weight change(g) after day 11 at an intravenous dose of 22(mg/kg). It counts as functional. The method, boiled down: as §3
Series [12] has as its system Mus musculus. Kind of series: […] anticancer activity against 4 B6D2F-1 mice bearing P388 leukemia measured by the toxicity death at an intravenous dose of 30(mg/kg). It counts as organism-based. As to conditions: in vivo. The procedure, abridged:
as §2

In series [13] the test system is Mus musculus. As to the kind of experiment: […] anticancer activity against B6D2F-1 mice bearing P388 leukemia measured by the Average survival time(days) at an intravenous dose of 22(mg/kg). It counts as functional. The method, boiled down: as §2
In series [14] the test system is Mus musculus. Kind of series: […] anticancer activity against B6D2F-1 mice bearing P388 leukemia measured by the average body weight(g) after day 1 at an intravenous dose of 30(mg/kg).
Series [15] concerns Mus musculus. Kind of series: […] anticancer activity against B6D2F-1 mice bearing P388 leukemia measured by the average weight change(g) after day 9 at an intravenous dose of 22(mg/kg). The class given is functional. The method, boiled down: as §4
Series [16] concerns Mus musculus. As to the kind of experiment: […] anticancer activity against B6D2F-1 mice bearing P388 leukemia measured by the average survival time(days) at an intravenous dose of 16(mg/kg).. The class given is functional. The method, boiled down: as §2
Series [17] has as its system Mus musculus. As to the kind of experiment: […] anticancer activity against B6D2F-1 mice bearing P388 leukemia measured by the average body weight(g) after day 1 at an intravenous dose of 22(mg/kg).
Series [18] deals with Mus musculus. Kind of series: […] anticancer activity against B6D2F-1 mice bearing P388 leukemia measured by the average weight change(g) after day 7 at an intravenous dose of 30(mg/kg). The class given is functional. The method, boiled down:
as §4

Series [19] relates to Mus musculus. Kind of series: […] anticancer activity against B6D2F-1 mice bearing P388 leukemia measured by the average weight change(g) after day 7 at an intravenous dose of 22(mg/kg). It counts as functional. The method, boiled down: as §3
For series [20], the system named is Mus musculus. As to the kind of experiment: […] anticancer activity against B6D2F-1 mice bearing P388 leukemia measured by the increase in lifespan at an intravenous dose of 30(mg/kg). It counts as functional. The procedure, abridged: as §2
Series [21] has as its system Mus musculus. Kind of series: […] anticancer activity against B6D2F-1 mice bearing P388 leukemia measured by the average body weight(g) after day 1 at an intravenous dose of 16(mg/kg).
Series [22] deals with Mus musculus. Kind of series: […] anticancer activity against B6D2F-1 mice bearing P388 leukemia measured by the average weight change(g) after day 11 at an intravenous dose of 30(mg/kg). It counts as functional. The procedure, abridged:
as §3

For series [23], the system named is HL-60. Kind of series: In vitro inhibition of human leukemic HL-60 cell growth in culture. It counts as functional, cell-based. The method, boiled down:
as §1

The test system of series [24] is Mus musculus. As to the kind of experiment: […] anticancer activity against B6D2F-1 mice bearing P388 leukemia measured by the average weight change(g) after day 7 at an intravenous dose of 12(mg/kg). It counts as functional. The method, boiled down:
as §3

For series [25], the system named is Mus musculus. As to the kind of experiment: […] anticancer activity against B6D2F-1 mice bearing P388 leukemia measured by the Average survival time(day+/-SD) at an intravenous dose of 18(mg/kg). The class given is functional. The procedure, abridged: as §2
The test system of series [26] is Mus musculus. Kind of series: […] anticancer activity against B6D2F-1 mice bearing P388 leukemia measured by the average survival time(day+/-SD) at an intravenous dose of 8(mg/kg).. It counts as functional. The method, boiled down:
as §2

Series [27] concerns Mus musculus. Kind of series: […] anticancer activity against B6D2F-1 mice bearing P388 leukemia measured by the average weight change(g) after day 11 at an intravenous dose of 12(mg/kg). The class given is functional. The procedure, abridged: as §3
The subject of series [28] is Mus musculus. As to the kind of experiment: […] anticancer activity against B6D2F-1 mice bearing P388 leukemia measured by the increase in lifespan(%) at an intravenous dose of 12(mg/kg). The class given is functional. The method, boiled down: as §2
Series [29] concerns Mus musculus. As to the kind of experiment: […] anticancer activity against B6D2F-1 mice bearing P388 leukemia measured by the Average survival time(day+/-SD) at an intravenous dose of 12(mg/kg). The class given is functional. The method, boiled down:
as §2

Series [30] relates to Mus musculus. Kind of series: […] anticancer activity against B6D2F-1 mice bearing P388 leukemia measured by the increase in lifespan(%) at an intravenous dose of 8(mg/kg).. The class given is functional. The procedure, abridged:
as §2

Series [31] deals with Mus musculus. Kind of series: […] anticancer activity against B6D2F-1 mice bearing P388 leukemia measured by the average weight change(g) after day 9 at an intravenous dose of 8(mg/kg). The class given is functional. The method, boiled down:
as §4

For series [32], the system named is Mus musculus. As to the kind of experiment: […] anticancer activity against B6D2F-1 mice bearing P388 leukemia measured by the increase in lifespan(%) at an intravenous dose of 18(mg/kg). It counts as functional. The procedure, abridged: as §2
The test system of series [33] is Mus musculus. Kind of series: […] anticancer activity against B6D2F-1 mice bearing P388 leukemia measured by the average body weight(g) after day 1 at an intravenous dose of 18(mg/kg).
Series [34] has as its system Mus musculus. As to the kind of experiment: […] anticancer activity against B6D2F-1 mice bearing P388 leukemia measured by the average weight change(g) after day 11 at an intravenous dose of 8(mg/kg). The class given is functional. The procedure, abridged: as §3
Series [35] concerns Mus musculus. Kind of series: […] anticancer activity against B6D2F-1 mice bearing P388 leukemia measured by the average weight change(g) after day 9 at an intravenous dose of 12(mg/kg). It counts as functional. The procedure, abridged: as §4
The test system of series [36] is Mus musculus. Kind of series: […] anticancer activity against B6D2F-1 mice bearing P388 leukemia measured by the average body weight(g) after day 1 at an intravenous dose of 8(mg/kg).
In series [37] the test system is Mus musculus. Kind of series: […] anticancer activity against B6D2F-1 mice bearing P388 leukemia measured by the average weight change(g) after day 7 at an intravenous dose of 8(mg/kg). The class given is functional. The method, boiled down: as §4
The test system of series [38] is Mus musculus. Kind of series: […] anticancer activity against B6D2F-1 mice bearing P388 leukemia measured by the average body weight(g) after day 1 at an intravenous dose of 12(mg/kg).
Series [39] concerns Mus musculus. Kind of series: […] anticancer activity against B6D2F-1 mice bearing P388 leukemia measured by the average weight change(g) after day 7 at an intravenous dose of 18(mg/kg). It counts as functional. The method, boiled down:
as §3

Take `CCOC(=O)Nc1cc(CO)cc(Nc2c3cccc(C)c3nc3c(C(=O)NCCN(C)C)cccc23)c1`: the IC50 (usually the concentration that inhibits the measured activity by half) in the series with HL-60 [1] worked out at 2.3 nM.

As to `Nc1cc(CO)cc(Nc2c3ccccc3nc3ccccc23)c1`, the Toxicity related death in the series with Mus musculus [2], with Mus musculus [8] and with Mus musculus [12] was 0 throughout. Also, the Average weight change with Mus musculus [3] was 0.8 g; in the series with Mus musculus [4] it was -2.1 g; in the series with Mus musculus [5], -0.5 g; in the series with Mus musculus [10], -0.1 g; in the series with Mus musculus [11] it was -2.8 g; in the series with Mus musculus [15], -1.5 g. The Average weight change is listed as 0.2 g with Mus musculus [18], -1.3 g in the series with Mus musculus [19] and -0.2 g with Mus musculus [22]. Further, the Increase in life-span with Mus musculus [6] is given as 230%; in the series on Mus musculus [9], 133%; in the series with Mus musculus [20], 240%. The figures for the Average survival with Mus musculus [7], with Mus musculus [13] and in the series with Mus musculus [16] were 21.8 days, 21.1 days and 14.9 days, respectively. Also, the figures for the Body weight with Mus musculus [14], in the series with Mus musculus [17] and in the series with Mus musculus [21] were 22.6 g, 23.8 g and 23.3 g, respectively. The compound further registered an IC50 with HL-60 [23] of 27 nM.

As for `COc1cc(NS(C)(=O)=O)ccc1Nc1c2ccccc2nc2ccccc12` [AMSACRINE], the Average weight change in the series with Mus musculus [24] was -0.7 g; with Mus musculus [27], -3.2 g; with Mus musculus [31], -2.1 g; in the series on Mus musculus [34] it was -3.8 g; in the series with Mus musculus [35], -1.4 g; in the series with Mus musculus [37], 0.1 g. The compound further came in with an Average weight change in the series on Mus musculus [39] of -4.3 g. Further, the Average survival with Mus musculus [25] turned out to be 7.6 days; in the series on Mus musculus [26] it was 12.2 days; in the series on Mus musculus [29], 14.1 days. Also, the Increase in life-span with Mus musculus [28] is given as 120%; with Mus musculus [30] it was 91%; with Mus musculus [32], 19%. The Body weight is on record as 24.5 g in the series on Mus musculus [33], 22.8 g in the series on Mus musculus [36] and 22.7 g in the series on Mus musculus [38].
